Sampled rows, rich in hits. Any-hit rate of the full collection: about 0.72%.
bIAP act: increases bovine intestinal alkaline phosphatase activity; purified bovine IAP, CDP-star luminescence, 30 min; hits give high values; fold of DMSO-control signal, blank-subtracted; activation factor at 20 µM; 200,000 compounds, 0.17% hits; AID 1016;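 active = activation factor of 2 or more at 20 µM, a signal rise over negative controls twice the positive control's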
hIAP act: increases human intestinal alkaline phosphatase activity | 330,000 compounds, 0.16% hits | activation factor at 10 µM | P09923 | purified human IAP, CDP-Star luminescence, 30 min; hits give high values; 1 = vehicle-only enzyme, 0 = enzyme-free background;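 active = activation factor of the enzyme at least 2-fold when tested at 20 µM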
Target sequence (P09923 whole entry, looked up): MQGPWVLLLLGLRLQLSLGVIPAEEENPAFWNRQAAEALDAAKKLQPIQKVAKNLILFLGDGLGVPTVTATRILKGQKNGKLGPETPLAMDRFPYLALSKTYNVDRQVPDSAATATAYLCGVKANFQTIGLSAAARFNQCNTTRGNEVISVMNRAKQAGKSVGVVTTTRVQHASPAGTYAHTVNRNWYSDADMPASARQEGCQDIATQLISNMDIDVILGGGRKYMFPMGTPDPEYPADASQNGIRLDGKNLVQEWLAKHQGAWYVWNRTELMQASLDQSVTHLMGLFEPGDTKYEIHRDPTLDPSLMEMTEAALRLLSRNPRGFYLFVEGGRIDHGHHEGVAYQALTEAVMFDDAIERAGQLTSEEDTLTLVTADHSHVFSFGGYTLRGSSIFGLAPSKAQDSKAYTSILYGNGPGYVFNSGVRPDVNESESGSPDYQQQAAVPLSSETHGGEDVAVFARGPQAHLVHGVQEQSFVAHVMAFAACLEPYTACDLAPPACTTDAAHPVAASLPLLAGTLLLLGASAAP
mIAP inh: mouse IAP inhibition; purified mouse IAP, CDP-Star luminescence, 30 min; inhibition, % at 10 µM; 330,000 compounds, 0.2% hits; AID 2806;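 active = inhibition of at least 40% at 10 µM in the primary screen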;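 note: plate controls were DMSO with enzyme for no effect and no enzyme wells for full effect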
bIAP inh: blocks bovine intestinal alkaline phosphatase activity | purified bovine IAP, CDP-star luminescence, 30 min | inhibition, % at 20 µM | 190,000 tested, under 10 active;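 active = over 50% inhibition of intestinal alkaline phosphatase at 20 µM in the single-dose screen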
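Incubation: 30 min reaction at room temperature / Material: purified bovine intestinal alkaline phosphatase (IAP) enzyme / Input: enzyme at 1/65,000,000 dilution / Dosing: 20 µM single dose / Signal: CDP-star luminescence signal / Reagent: CDP-star chemiluminescent phosphatase substrate, 30 µM final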
mIAP act: increases mouse intestinal alkaline phosphatase activity; activation factor at 10 µM; muIAP, CDP-Star luminescence, 30 min; hits give high values; 1 = vehicle-only enzyme signal, 0 = enzyme-free wells; 330,000 compounds, 0.24% hits;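 active = activation factor of at least 2 at 20 µM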
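Assay system: mouse IAP enzyme; Reagent: CDP-Star chemiluminescent phosphatase substrate; Compound: DMSO-dissolved test compounds; Incubation: 30 min, room temperature; Technique: luminescence from enzymatic CDP-Star hydrolysis; Controls: DMSO-only wells and no-enzyme negative control.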
hIAP block: blocks human intestinal alkaline phosphatase | P09923 | purified IAP, CDP-Star luminescence, 30 min | inhibition, % at 10 µM | 330,000 compounds, 0.12% hits;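 active = inhibition reaching a set limit with compound at 10 µM in the primary screen, cut at about 35% in these data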;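 note: plate controls were DMSO wells with enzyme for no effect and no-enzyme buffer wells for full effect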
hIAP act conf: human IAP activation confirmation; purified IAP, CDP-Star luminescence, 30 min; hits give low values; AID 434926; shares compounds with hIAP act; activation (%Activity, negative = activation), % at 8.3 µM; 880 compounds, 10% hits;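 active = at least twofold enzyme activation in any of six single-dose repeats, which the averaged readout prints as negative percent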
Active calls of the source: *.

Results for CCn1c(SCC(=O)NC2CCCC2)nnc1-c1cccnc1 ?
hIAP act: 0.938; mIAP inh: 2.2; mIAP act: 0.978; hIAP block: 6.2

Results for O=C(CCCCC(=O)NNC(=O)COc1ccccc1)NNC(=O)COc1ccccc1 ?
hIAP act: 2.51*; mIAP inh: 15.6; mIAP act: 0.844; hIAP block: -151.4; hIAP act conf: -88.4*

What do the screens show for `Cn1cccc1C(=O)NC(=O)CSc1nc2ccccc2s1`?
bIAP act: 0.9; hIAP act: 2.07*; mIAP inh: -1.1; bIAP inh: 10.9; mIAP act: 1.01; hIAP block: -106.7; hIAP act conf: 0.5

What do the screens show for `COC1(OC)C=CC(=O)C=C1NC(=O)c1ccccc1OC(C)=O`?
hIAP act: 1.02; mIAP inh: -14.5; mIAP act: 1.15; hIAP block: -2.3

What do the screens show for `O=c1c(OC2OC(CO)C(O)C(O)C2O)c(-c2ccc(O)c(O)c2)oc2cc(O)cc(O)c12` (centres undefined)?
bIAP act: 0.8; hIAP act: 0.442; mIAP inh: 14.2; bIAP inh: 18.2; mIAP act: 0.858; hIAP block: 55.8*; hIAP act conf: -42.7

Results for O=S(=O)(Nc1ccc2c(c1)OCCO2)c1cccs1 ?
bIAP act: 0.9; hIAP act: 0.952; mIAP inh: -8.7; bIAP inh: 9.3; mIAP act: 1.09; hIAP block: 4.8

What do the screens show for `Cc1ccc(NC(=O)COC(=O)C2(C)CC2(Cl)Cl)cc1S(=O)(=O)N1CCOCC1` (centres undefined)?
hIAP act: 0.963; mIAP inh: -14.9; mIAP act: 1.15; hIAP block: 3.7

How did CCNC(=S)NNC(=O)CSc1nc2ccccc2[nH]1 do in these assays?
bIAP act: 1.3; hIAP act: 2.43*; mIAP inh: -10.5; bIAP inh: -29.0; mIAP act: 1.1; hIAP block: -142.9; hIAP act conf: -30.3

What do the screens show for `COCc1cc(=O)[nH]c(Nc2nc3ccc(C)cc3o2)n1`?
bIAP act: 1.2; hIAP act: 2.08*; mIAP inh: 1.9; bIAP inh: -23.0; mIAP act: 0.981; hIAP block: -107.7; hIAP act conf: -21.9

How did C#CC(C)(CC)NC(=O)c1cc2nc(C3CC3)cc(C(F)(F)F)n2n1 (centres undefined) do in these assays?
bIAP act: 1; hIAP act: 0.982; mIAP inh: 5.6; bIAP inh: 1.2; mIAP act: 0.944; hIAP block: 1.8

Results for O=C(NNc1ccc([N+](=O)[O-])cc1[N+](=O)[O-])c1ccco1 ?
hIAP act: 0.64; mIAP inh: 18.4; mIAP act: 0.816; hIAP block: 36.0*; hIAP act conf: 14.3

How did Cc1ccc(NC(=O)C2(C)Cc3ccccc3C(=O)O2)cc1 (centres undefined) do in these assays?
bIAP act: 1; hIAP act: 1.1; mIAP inh: -0.8; bIAP inh: -3.2; mIAP act: 1.01; hIAP block: -9.7

Results for Cc1nc2c3ccccc3nc(NNC(=O)CCC(=O)N3CCC(C)CC3)n2n1 ?
hIAP act: 2.33*; mIAP inh: 2.4; mIAP act: 0.976; hIAP block: -133.3; hIAP act conf: 0.7

Results for CN(C)S(=O)(=O)c1ccc(Cl)c(NC(=O)CN2CCN(Cc3ccc4c(c3)OCO4)CC2)c1 ?
hIAP act: 0.912; mIAP inh: -1.2; mIAP act: 1.01; hIAP block: 8.8

Results for CCn1c(C)nc2cc(C(=O)NNC(=S)Nc3ccc(Cl)cc3Cl)ccc21 ?
bIAP act: 0.9; hIAP act: 2.13*; mIAP inh: -14.1; bIAP inh: 7.1; mIAP act: 1.14; hIAP block: -113.5; hIAP act conf: -43.9

How did CC(=O)NNc1ncnc2c1cnn2-c1ccc(C)c(C)c1 do in these assays?
bIAP act: 1.5; hIAP act: 2.48*; mIAP inh: 14.5; bIAP inh: -48.8; mIAP act: 0.855; hIAP block: -147.7; hIAP act conf: -77.6

How did COc1ccc(OC)c(NC(=O)c2cc(-c3cc(C)c(C)cc3O)n[nH]2)c1 do in these assays?
hIAP act: 2.17*; mIAP inh: -0.6; mIAP act: 1.01; hIAP block: -116.7; hIAP act conf: 6.0

How did C[C@@H]1O[C@@H](Oc2c(-c3ccc(O)c(O)c3)oc3cc(O)cc(O)c3c2=O)[C@H](O)[C@H](O)[C@H]1O do in these assays?
hIAP act: 0.644; mIAP inh: 37.3; mIAP act: 0.627; hIAP block: 35.6*; hIAP act conf: 1.0

Results for Cc1cccc(NC(=O)[C@H](Cc2ccccc2)NC(=O)OCc2ccccc2)c1 ?
bIAP act: 1; hIAP act: 0.954; mIAP inh: -57.0; bIAP inh: -0.2; mIAP act: 1.57; hIAP block: 4.6

What do the screens show for `COc1cc(/C=N/NC(=O)CCC(=O)Nc2ccc(Br)cc2)ccc1O`?
hIAP act: 0.899; mIAP inh: -1.4; mIAP act: 1.01; hIAP block: 10.1

Results for Cc1ccc(C(=O)Nc2nnc(CC(=O)N/N=C/c3ccncc3)s2)cc1 ?
bIAP act: 1.1; hIAP act: 0.992; mIAP inh: 16.9; bIAP inh: -7.2; mIAP act: 0.831; hIAP block: 0.8

What do the screens show for `O=C(Nc1ccccc1)C1=C[C@@H](c2ccc(C(F)(F)F)cc2)C[C@@H](OCc2ccc(CO)cc2)O1`?
bIAP act: 0.8; hIAP act: 0.952; mIAP inh: 1.5; bIAP inh: 20.9; mIAP act: 0.985; hIAP block: 4.8

Results for C[C@H](CO)N1C[C@H](C)[C@@H](CN(C)C(=O)Nc2ccccc2)Oc2ccc(NC(=O)Nc3ccc(C(F)(F)F)cc3)cc2C1=O ?
hIAP act: 0.902; mIAP inh: -90.5; mIAP act: 1.91; hIAP block: 9.8

What do the screens show for `O=C(O)c1ccc2c(c1)C(=O)N(Cc1ccc3c(c1)OCO3)C2=O`?
bIAP act: 1; hIAP act: 0.821; mIAP inh: 3.9; bIAP inh: -2.9; mIAP act: 0.961; hIAP block: 17.9

Results for Cc1cccc(C(=O)c2cn[nH]c2-c2ccc(C)cc2O)c1 ?
hIAP act: 1.07; mIAP inh: -7.9; mIAP act: 1.08; hIAP block: -7.2

What do the screens show for `Cc1noc(C)c1S(=O)(=O)NCc1cccc(Cl)c1`?
hIAP act: 1.09; mIAP inh: -9.8; mIAP act: 1.1; hIAP block: -8.8

Results for CCSc1nnc(NC(=O)CSc2sc3c(O)cc(=O)[nH]c3c2C#N)s1 ?
hIAP act: 0.964; mIAP inh: 36.5; mIAP act: 0.635; hIAP block: 3.6

Results for CC(C)(C)NC(=O)C(=O)NNC(=O)COc1ccccc1 ?
bIAP act: 1.1; hIAP act: 2.07*; mIAP inh: 8.1; bIAP inh: -6.5; mIAP act: 0.918; hIAP block: -107.1; hIAP act conf: 39.0

What do the screens show for `COc1ccc2nc(N3CCC(O)CC3)c(C#N)cc2c1`?
bIAP act: 1.4; hIAP act: 0.65; mIAP inh: -3.9; bIAP inh: -44.4; mIAP act: 1.04; hIAP block: 35.0*; hIAP act conf: 19.6

Results for COC(=O)c1nnn(-c2nonc2N)c1CSc1nc2ccccc2o1 ?
bIAP act: 1; hIAP act: 3.27*; mIAP inh: 6.2; bIAP inh: -0.8; mIAP act: 0.938; hIAP block: -227.4; hIAP act conf: -0.4

Compound activity (PubChem BioAssay)
